Assay results as given in ChEMBL document CHEMBL1155769 (Antimicrob Agents Chemother, 2007).
Activity calls are given as the source filed them. The rule behind the calls is not given here.

Tests used:
[1] = Binding affinity to heme in HEPES buffer at pH 7.4 upto 60 uM after 30 mins by Jobs plot
Plasmodium falciparum = experiment: Antimalarial activity against chloroquine-sensitive Plasmodium falciparum D6 infected in human erythrocytes after 48 hrs; format: functional, organism-based; settings: D6, 48 h
Outline: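 Human erythrocytes infected with chloroquine-sensitive P. falciparum clone D6, mainly rings, at 4% parasitemia and 5% hematocrit. Cultured in RPMI 1640 with 10% human AB serum, with serial drug dilutions in triplicate. Incubated 48 h at 37°C in a candle jar. Parasitized cells per 10,000 counted on Giemsa-stained thin smears. Inhibition vs drug-free control was plotted, and IC50 (µM) read graphically.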

[2] = Toxicity against human erythrocytes assessed as potentiation of heme-induced hemolysis at 10 uM in presence of heme; format: cell-based; settings: erythrocyte
Outline: (§1)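 Washed fresh human erythrocytes (0.5% in PBS, pH 7.4) were used. Heme, either 0–20 µM with 10 µM drug or 10 µM with various drug concentrations, was preincubated 10 min in PBS, then cells were added. Plates were shaken 2 h at 37°C and read at 630 nm. Percent hemolysis was calculated relative to a cells-only control. Error bars are SD.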

[3] = Binding affinity to heme in phosphate buffer at pH 7.4 by Hills plot
[4] = Toxicity against human erythrocytes assessed as heme-induced hemolysis up to 30 uM in absence of heme; format: cell-based; settings: erythrocyte
Outline: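 Fresh heparinized human donor erythrocytes, washed six times in PBS, pH 7.4, used as a 0.5% suspension. Drugs up to 30 µM without heme were tested. Hemolysis was followed by turbidity at 630 nm, with a cells-only well taken as 0% hemolysis.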

[5] = Inhibition of beta-hematin formation after 16 hrs
[6] = Binding affinity to heme in HEPES buffer at pH 7.4 upto 20 uM after 30 mins by Jobs plot
Outline: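 Continuous-variation (Job's) method: drug and heme mixed in 40% DMSO buffered with 20 mM HEPES, pH 7.4, at a constant combined final concentration of 10 µM. Mixtures were held 30 min at room temperature (25°C). Differential absorbance at 400 nm was taken as the mixture absorbance minus the summed heme and drug absorbances. Three independent experiments, mean ± SEM.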

[7] = Binding affinity to heme in HEPES buffer at pH 7.4 after 30 mins by Jobs plot
Outline: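 Continuous-variation (Job's) plot: drug–heme mixtures in 40% DMSO buffered with 20 mM HEPES, pH 7.4, total heme plus drug held at 10 µM. Incubated 30 min at room temperature (25°C). Differential absorbance at 400 nm was taken as mixture minus summed heme and drug absorbance. Mean ± SEM of three independent experiments.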

[8] = Toxicity against human erythrocytes assessed as potentiation of heme-induced hemolysis in presence of variable concentration of heme; format: cell-based; settings: erythrocyte; outline: as §1

Row | SMILES | Activity [1] | IC50 (Plasmodium falciparum) [nM] | Activity [2] | Ka [3] [×10⁵ /M] | Activity [4] | IC50 [5] [nM] | Activity [6] | Activity [3] | Activity [7] | Activity [8]
1 | COc1cc(NC(C)CCCN)c2nc(C(C)(C)C)ccc2c1 (centres undefined) | Active | 100 | Dose-dependent effect | 0.61 | Not Active | 2900 | – | – | – | –
2 | CCN(CC)CCCC(C)Nc1ccnc2cc(Cl)ccc12 (centres undefined) [CHLOROQUINE] | – | – | Dose-dependent effect | – | Not Active | – | Active | – | – | –
3 | COc1cc(NC(C)CCCN)c2ncccc2c1 (centres undefined) [PRIMAQUINE] | – | – | Not Active | – | Not Active | – | – | inactive | inactive | Not Active
